Results on 40 compounds are retold here after ChEMBL document CHEMBL1142998, “Structure-activity relationship study of tricyclic necroptosis inhibitors” (J Med Chem, 2007).

Active and inactive are the calls of the source. The rule behind the calls is not given here. Some results are limits rather than exact numbers.

The subject of one assay is L929. The experiment in a line: Inhibition of zVAD.fmk-induced necroptosis in mouse L929 cells assessed as cell viability at 30 uM after 24 hrs. Format: functional, cell-based. The method, boiled down: (§1)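 L929 cells, 100000 cells/mL, challenged with 10 ng/mL human TNF-α or 100 µM zVAD.fmk alongside compound at 30 µM or DMSO, 24 h, 37 °C, 5% CO2; final DMSO 0.5%, duplicates. Viability by luminescent ATP assay, corrected for nonspecific compound toxicity; mean % viability ± SD from two independent experiments.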
Consider `COc1ccc([C@H]2[C@H]3CCc4ccc(OC)cc4C3=NN2C(C)=O)cc1`, for which the outcome was inactive. As to `CN1C(=O)N[C@H](Cc2c[nH]c3c(Cl)cccc23)C1=O` (racemic), the result was Active.

A further assay has as its system L929. In words: Inhibition of TNF alpha-induced necroptosis in mouse L929 cells assessed as cell viability at 30 uM after 24 hrs. The class given is functional, cell-based. The method, boiled down: as §1
On to `COc1ccc([C@H]2[C@H]3CCc4ccc(OC)cc4C3=NN2C(C)=O)cc1`, for which the outcome was Active. As for `CN1C(=O)N[C@H](Cc2c[nH]c3c(Cl)cccc23)C1=O` (racemic), the outcome was Active.

The test system of the next assay is Jurkat. The experiment in a line: Inhibition of TNF alpha-induced necroptosis in FADD-deficient variant human Jurkat T cells assessed as cell viability after 24 hrs. The class given is functional, cell-based. The method in brief: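 FADD-deficient human Jurkat T cells at 500000 cells/mL exposed to 10 ng/mL human TNF-α plus compound at 11 concentrations (0.029–100 µM), each in duplicate, 24 h, 37 °C, 5% CO2; final DMSO 0.5%. ATP luminescence viability expressed relative to compound alone (TNF/compound signal ratio). EC50 from variable-slope sigmoid nonlinear regression; two independent experiments unless noted.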
A word on the EC50: it is the concentration needed to bring the measured effect to its halfway point. Take `COc1ccc2c(c1)C1=NN(C(C)=O)[C@@H](c3ccc(F)cc3)[C@H]1CO2`: the half-maximal effective concentration (EC50) was determined as 4.8 µM. Same read-out and setting: in the case of `COc1ccc2c(c1)CC[C@H]1C2=NN(C(C)=O)[C@H]1c1ccc(F)cc1` it was over 100 µM.

As for `CC(=O)N1N=C2c3cc(C)ccc3OC[C@@H]2[C@@H]1c1ccc(F)cc1`, the EC50 amounted to 11.6 µM. Take `COc1ccc([C@H]2[C@@H]3CCc4ccc([N+](=O)[O-])cc4C3=NN2C(C)=O)cc1`: the EC50 was over 100 µM. On the same count and under the same terms, then `CNC(=S)N1N=C2c3cc(OC)ccc3CC[C@@H]2[C@@H]1c1ccc(OC)cc1`, with 7.9 µM; and `COc1ccc([C@H]2[C@H]3CCc4ccc(OC)cc4C3=NN2C(=N)N)cc1`, with over 100 µM; and `COc1ccc2c(c1)C1=NN(C(C)=O)[C@@H](c3ccc([N+](=O)[O-])cc3)[C@H]1CC2`, with 1.8 µM. Consider `COc1ccc2c(c1)C1=NN(C(C)=O)[C@@H](c3ccc(SC)cc3)[C@H]1CC2`, for which the 50% effective concentration (EC50) was determined as 1.1 µM. `COc1ccc2c(c1)C1=NN(C(C)=O)[C@@H](c3ccc4c(c3)OCCO4)[C@H]1CC2`: the half-maximal effective concentration (EC50) is 2.1 µM. In the case of `COc1ccc2c(c1)C1=NN(C(C)=O)[C@@H](c3ccccc3OC)[C@H]1CC2`, the EC50 is over 100 µM. Regarding `COCC(=O)N1N=C2c3cc(OC)ccc3CC[C@@H]2[C@@H]1c1ccc(OC)cc1`, the EC50 came to 0.44 µM. Same read-out and setting: in the case of `COc1ccc([C@H]2[C@H]3CCc4ccc(OCc5ccccc5)cc4C3=NN2C(C)=O)cc1` it was 5 µM; in that of `COc1ccc([C@H]2[C@H]3CCc4ccc(OCCN5CCOCC5)cc4C3=NN2C(C)=O)cc1`, over 50 µM. Consider `COc1ccc2c(c1)C1=NN(C(C)=O)[C@@H](c3ccc4c(c3)OCO4)[C@H]1CC2`, for which the EC50 is 2.6 µM. Take `CCC(=O)N1N=C2c3cc(OC)ccc3CC[C@@H]2[C@@H]1c1ccc(OC)cc1`: the EC50 is 0.15 µM. For `COc1ccc([C@H]2[C@H]3CCc4ccc(OC)cc4C3=NN2C(N)=S)cc1`, the half-maximal effective concentration (EC50) is 8.8 µM. With `COc1ccc([C@H]2[C@H]3CCc4ccc([N+](=O)[O-])cc4C3=NN2C(C)=O)cc1`, the EC50 worked out at 3.5 µM.

In the case of `COc1ccc2c(c1)C1=NN(C(C)=O)[C@@H](c3ccc(O)cc3)[C@H]1CC2`, the 50% effective concentration (EC50) turned out to be 5.9 µM. On the same count and under the same terms, then `COc1ccc([C@H]2[C@H]3CCc4c(OC)cccc4C3=NN2C(C)=O)cc1`, with over 100 µM. For `COc1ccc2c(c1)CC[C@@H]1C2=NN(C(C)=O)[C@H]1c1ccc(F)cc1`, the concentration for a half-maximal effect (EC50) is over 100 µM. For `COc1cc2c(cc1OC)C1=NN(C(C)=O)[C@@H](c3ccc(F)cc3)[C@H]1CC2`, the 50% effective concentration (EC50) was over 100 µM.

For `COc1ccc([C@H]2[C@H]3CCc4cccc(OC)c4C3=NN2C(C)=O)cc1`, the EC50 is over 50 µM. Turning to `COc1ccc2c(c1)C1=NN(C(C)=O)[C@@H](c3ccc(OCc4ccccc4)cc3)[C@H]1CC2`, the EC50 was over 100 µM. Take `CC(=O)N1N=C2c3ccccc3CC[C@@H]2[C@@H]1c1ccc(F)cc1`: the EC50 was 5.4 µM.

On to `COc1ccc([C@H]2[C@H]3CCc4ccc(OC)cc4C3=NN2C(=O)COC(C)=O)cc1`, for which the EC50 is 3.1 µM. Consider `COc1ccc([C@H]2[C@H]3CCc4ccc(F)cc4C3=NN2C(C)=O)cc1`, for which the EC50 came to 0.28 µM. On the same count and under the same terms, in the case of `CC(=O)N1N=C2c3cc(O)ccc3CC[C@@H]2[C@@H]1c1ccc(O)cc1` it was over 100 µM; in that of `CCN1N=C2c3cc(OC)ccc3CC[C@@H]2[C@@H]1c1ccc(OC)cc1`, over 100 µM. Take `COc1ccc2c(c1)C1=NN(C(C)=O)[C@@H](c3ccc(F)cc3)[C@H]1CC2`: the EC50 worked out at 0.96 µM. As for `COc1ccc2c(c1)C1=NN(C(C)=O)[C@@H](c3cccc(F)c3)[C@H]1CC2`, the EC50 is 0.68 µM. Take `CC(=O)N1N=C2c3cc(C)ccc3OC[C@H]2[C@@H]1c1ccc(F)cc1`: the EC50 was over 100 µM. `COc1ccc([C@H]2[C@H]3CCc4ccccc4C3=NN2C(C)=O)cc1`: the half-maximal effective concentration (EC50) came to 0.84 µM. On the same count and under the same terms, in the case of `COc1ccc([C@H]2[C@H]3C[C@H](N)c4ccc(OC)cc4C3=NN2C(C)=O)cc1` it was 1.2 µM.

With `COc1ccc([C@H]2[C@H]3C[C@H](N(C)C)c4ccc(OC)cc4C3=NN2C(C)=O)cc1`, the EC50 amounted to 5.1 µM. With `COc1ccc([C@H]2[C@H]3CCc4ccc(OC)cc4C3=NN2C=O)cc1`, the 50% effective concentration (EC50) came to 0.92 µM.

On to `COc1ccc([C@H]2[C@@H]3CCc4ccc(F)cc4C3=NN2C(C)=O)cc1`, for which the EC50 amounted to 2.7 µM. For `COc1ccc([C@H]2[C@H]3CCc4ccc(OC)cc4C3=NN2C(N)=O)cc1`, the half-maximal effective concentration (EC50) is 4.3 µM. For `COc1ccc2c(c1)C1=NN(C(C)=O)[C@@H](c3ccc(F)cc3)[C@@H]1CC2`, the EC50 turned out to be 3.7 µM.

Regarding `CN1C(=O)N[C@H](Cc2c[nH]c3c(Cl)cccc23)C1=O` (racemic), the EC50 worked out at 0.21 µM.
